≈ marks a conversion by molar mass, not a printed value. Calls of active or inactive are those of the source. The calls are words filed in the database; no cut-off is given here.
How the values were obtained:
HeLa = assay: Cytotoxicity against human HeLa cells after 48 hrs by Coulter counter analysis; assay type: functional; details: read-out: ED50 (the source's name)
Herpesviridae sp. = assay: Antiviral activity against Herpes Simplex virus HF infected in African green monkey BGM cells assessed as plaque reduction measured on day 5 by disk diffusion assay; assay type: functional; details: 120 h, read-out: ED50 (the source's name)
L1210 [1] = assay: Antitumor activity against mouse L1210 cells allografted in BDF1 mouse assessed as increase in life span at 1000 mg/kg, ip administered as single dose relative to vehicle-treated control; assay type: functional; details: route intraperitoneal
Procedure, shortened: (§1)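 Single intraperitoneal injection given 24 h after the leukemic cells were introduced, at 100, 200, 500 or 1000 mg/kg. Read-out is % increase in life span (ILS), with the count of 30-day survivors per group recorded (group sizes 7–8 mice).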

Vaccinia virus = assay: Antiviral activity against Vaccinia virus IHD infected in African green monkey BGM cells assessed as plaque reduction measured on day 5 by disk diffusion assay; assay type: functional; details: Orthopoxvirus vaccinia, 120 h, read-out: ED50 (the source's name)
L1210 [2] = assay: Antitumor activity against mouse L1210 cells allografted in BDF1 mouse assessed as survival at 100 mg/kg, ip administered as single dose measured on day 30 relative to vehicle-treated control; assay type: functional, organism-based; parameters: dose 100 mg/kg
Procedure, shortened: (§2)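 Leukemic L1210 cells were introduced into mice. Each compound was then given as a single intraperitoneal injection 24 h later. Activity is expressed as % increase in life span (ILS), with the count of 30-day survivors per group. Doses tested were 100, 200, 500 and 1000 mg/kg.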

L1210 [3] = assay: Antitumor activity against mouse L1210 cells allografted in BDF1 mouse assessed as increase in life span at 200 mg/kg, ip administered as single dose relative to vehicle-treated control; assay type: functional; details: route intraperitoneal; procedure, shortened: as §1
L1210 [4] = assay: Antitumor activity against mouse L1210 cells allografted in BDF1 mouse assessed as increase in life span at 100 mg/kg, ip administered as single dose relative to vehicle-treated control; assay type: functional; details: route intraperitoneal; procedure, shortened: as §1
L1210 [5] = assay: Antitumor activity against mouse L1210 cells allografted in BDF1 mouse assessed as survival at 200 mg/kg, ip administered as single dose measured on day 30 relative to vehicle-treated control; assay type: functional, organism-based; parameters: dose 200 mg/kg; procedure, shortened: as §2
L1210 [6] = assay: Antitumor activity against mouse L1210 cells allografted in BDF1 mouse assessed as increase in life span at 500 mg/kg, ip administered as single dose relative to vehicle-treated control; assay type: functional; details: route intraperitoneal; procedure, shortened: as §1
L1210 [7] = assay: Antitumor activity against mouse L1210 cells allografted in BDF1 mouse assessed as survival at 1000 mg/kg, ip administered as single dose measured on day 30 relative to vehicle-treated control; assay type: functional, organism-based; parameters: dose 1000 mg/kg; procedure, shortened: as §2
L1210 [8] = assay: Antitumor activity against mouse L1210 cells allografted in BDF1 mouse assessed as survival at 500 mg/kg, ip administered as single dose measured on day 30 relative to vehicle-treated control; assay type: functional, organism-based; parameters: dose 500 mg/kg; procedure, shortened: as §2

SMILES | EC50 (HeLa) [µg/mL] | EC50 (Herpesviridae sp.) [nM] | ILS at 1000 mg/kg (L1210 [1]) [%] | EC50 (Vaccinia virus) [nM] | Activity (L1210 [2]) | ILS at 200 mg/kg (L1210 [3]) [%] | ILS at 100 mg/kg (L1210 [4]) [%] | Activity (L1210 [5]) | ILS at 500 mg/kg (L1210 [6]) [%] | Activity (L1210 [7]) | Activity (L1210 [8])
CCCCCCCCCCCCCCCCCCCC(=O)OC[C@H]1O[C@@H](n2ccc(N)nc2=O)[C@@H](O)[C@@H]1OC(=O)CCCCCCCCCCCCCCCCCCC | > 10 | > 30000 | > 205 | > 30000 | inactive | 39 | 87 | inactive | – | – | –
CCCCCCCCCCC(=O)O[C@H]1[C@H](O)[C@H](n2ccc(N)nc2=O)O[C@@H]1CO | 0.04 (≈ 0.0972 µM) | 120 | – | 100 | – | > 125 | > 127 | – | > 99 | – | –
CCCCCCCCCCCCCCCCCC(=O)OC[C@H]1O[C@@H](n2ccc(N)nc2=O)[C@@H](O)[C@@H]1OC(=O)CCCCCCCCCCCCCCCCC | 10 (≈ 12.9 µM) | > 30000 | > 328 | > 30000 | – | 124 | – | inactive | – | – | –
CCCCCC(=O)OC[C@H]1O[C@@H](n2ccc(N)nc2=O)[C@@H](O)[C@@H]1OC(=O)CCCCC | 0.07 (≈ 0.159 µM) | 900 | – | 220 | inactive | 11 | 4 | inactive | – | – | –
CCCCCCCCCCCCCCCCCCCC(=O)O[C@H]1[C@H](O)[C@H](n2ccc(N)nc2=O)O[C@@H]1CO | 0.1 (≈ 0.186 µM) | > 30000 | > 295 | > 30000 | inactive | 164 | 91 | inactive | > 274 | Active | –
Cl.Nc1ccn([C@@H]2O[C@H](COC(=O)Cc3ccccc3)[C@@H](OC(=O)Cc3ccccc3)[C@@H]2O)c(=O)n1 | 0.13 | 1300 | – | 2300 | – | 29 | – | inactive | – | – | –
C=CCCCCCCCC(=O)OC[C@H]1O[C@@H](n2ccc(N)nc2=O)[C@@H](O)[C@@H]1OC(=O)CCCCCCCC=C.Cl | 0.1 | – | – | – | – | – | – | – | – | – | –
CCCCCCCC/C=C\CCCCCCCC(=O)O[C@H]1[C@H](O)[C@H](n2ccc(N)nc2=O)O[C@@H]1CO | 0.06 (≈ 0.118 µM) | 940 | – | 730 | – | 67 | – | inactive | – | – | –
CC(=O)O[C@H]1[C@H](O)[C@H](n2ccc(N)nc2=O)O[C@@H]1CO | 0.14 (≈ 0.491 µM) | 1450 | – | 580 | inactive | 19 | 14 | inactive | 20 | – | inactive
CCCCCCCCC(=O)OC[C@H]1O[C@@H](n2ccc(N)nc2=O)[C@@H](O)[C@@H]1OC(=O)CCCCCCCC.Cl | 0.08 | 520 | – | 190 | – | 71 | – | inactive | – | – | –
CCCCCCCCCCCCCCCCCCCCCC(=O)OC[C@H]1O[C@@H](n2ccc(N)nc2=O)[C@@H](O)[C@@H]1OC(=O)CCCCCCCCCCCCCCCCCCCCC | > 10 | > 30000 | 113 | > 30000 | inactive | 27 | 10 | inactive | – | inactive | –
CCCCCCCCCC(=O)OC[C@H]1O[C@@H](n2ccc(N)nc2=O)[C@@H](O)[C@@H]1OC(=O)CCCCCCCCC | 0.11 (≈ 0.199 µM) | 780 | -4 | 350 | – | > 214 | – | – | > 205 | inactive | –
CC(=O)OC[C@H]1O[C@@H](n2ccc(N)nc2=O)[C@@H](O)[C@@H]1OC(C)=O.Cl | 0.06 | 16000 | – | 3200 | – | 10 | – | inactive | – | – | –
CCCCCCCCCCCCCC(=O)OC[C@H]1O[C@@H](n2ccc(N)nc2=O)[C@@H](O)[C@@H]1OC(=O)CCCCCCCCCCCCC | 1.4 (≈ 2.11 µM) | 10000 | -12 | 5700 | – | > 240 | > 255 | Active | > 105 | inactive | –

Reference: ChEMBL document CHEMBL3272036, “Reactions of 2-acyloxyisobutyryl halides with nucleosides. Synthesis and biological evaluation of some 3"-acyl and 3',5'-diacyl derivatives of 1-beta-D-arabinofuranosylcytosine” (J Med Chem, 1976)
